Test results as given in ChEMBL document CHEMBL1143064, “Novel 9a-carbamoyl- and 9a-thiocarbamoyl-3-decladinosyl-6-hydroxy and 6-methoxy derivatives of 15-membered macrolides” (Bioorg Med Chem, 2007).
In brackets after ≈: the same amount, converted by molar mass.

Key:
[1] = test system: Staphylococcus aureus; test: Antibacterial activity against Staphylococcus aureus-M after 24 hrs by microdilution method; type: functional
Outline: (§1)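 Broth microdilution in Mueller–Hinton medium run on an automated liquid handler. Compounds dissolved in DMF (5 mg/ml stock) and tested in medium from 64 to 0.125 µg/ml. Plates incubated 24 h at 37 °C, then growth read as absorbance at 600 nm. MIC taken as the concentration giving 90% growth inhibition.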

[2] = test system: Staphylococcus aureus; test: Antibacterial activity against Staphylococcus aureus-cMLS after 24 hrs by microdilution method; type: functional; outline: as §1
[3] = test system: Streptococcus pneumoniae; test: Antibacterial activity against Streptococcus pneumoniae after 24 hrs by microdilution method; type: functional; outline: as §1
[4] = test system: Streptococcus pneumoniae; test: Antibacterial activity against Streptococcus pneumoniae-M after 24 hrs by microdilution method; type: functional; outline: as §1
[5] = test system: Streptococcus pyogenes; test: Antibacterial activity against Streptococcus pyogenes after 24 hrs by microdilution method; type: functional; outline: as §1
[6] = test system: Streptococcus pyogenes; test: Antibacterial activity against Streptococcus pyogenes-M after 24 hrs by microdilution method; type: functional; outline: as §1
[7] = test system: Haemophilus influenzae; test: Antibacterial activity against Haemophilus influenzae after 24 hrs by microdilution method; type: functional; outline: as §1
[8] = test system: Saccharomyces cerevisiae; test: Toxicity against Saccharomyces cerevisiae; type: organism-based; conditions: in vivo
Outline: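 Yeast used as a surrogate for eukaryotic cell toxicity. Microdilution in Mueller–Hinton medium with compound from a DMF stock (5 mg/ml), final range 64 to 0.125 µg/ml. Incubated 24 h at 37 °C, with optical density read at 600 nm. MIC defined as the concentration inhibiting growth by 90%.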

Compound | MIC [1] | MIC [2] | MIC [3] | MIC [4] | MIC [5] | MIC [6] | MIC [7] | Activity [8]
CC[C@H]1OC(=O)[C@H](C)C2(O)O[C@@](C)(C[C@@H](C)CN(C(=O)NC(C)C)[C@H](C)[C@@H](O)[C@]1(C)O)[C@H](O[C@@H]1O[C@H](C)C[C@H](N(C)C)[C@H]1O)[C@H]2C | > 64 µg/mL | > 64 µg/mL | > 64 µg/mL | > 64 µg/mL | > 64 µg/mL | > 64 µg/mL | > 64 µg/mL | Non-toxic
CC[C@H]1OC(=O)[C@H](C)C(=O)[C@H](C)[C@@H](O[C@@H]2O[C@H](C)C[C@H](N(C)C)[C@H]2O)[C@](C)(OC)C[C@@H](C)CN(C(=O)NC(C)C)[C@H](C)[C@@H](O)[C@]1(C)O | > 64 µg/mL | > 64 µg/mL | 8 µg/mL (≈ 11.9 µM) | > 64 µg/mL | 16 µg/mL (≈ 23.7 µM) | > 64 µg/mL | > 64 µg/mL | Non-toxic
CC[C@H]1OC(=O)[C@H](C)C2O[C@@](C)(C[C@@H](C)CN(C(=O)Nc3ccc(Cl)cc3Cl)[C@H](C)[C@@H](O)[C@]1(C)O)[C@H](O[C@@H]1O[C@H](C)C[C@H](N(C)C)[C@H]1O)[C@H]2C | > 64 µg/mL | > 64 µg/mL | > 64 µg/mL | > 64 µg/mL | > 64 µg/mL | > 64 µg/mL | > 64 µg/mL | Non-toxic
CC[C@H]1OC(=O)[C@H](C)C(=O)[C@H](C)[C@@H](O[C@@H]2O[C@H](C)C[C@H](N(C)C)[C@H]2O)[C@](C)(OC)C[C@@H](C)CN(C(=O)Nc2ccc(Cl)cc2Cl)[C@H](C)[C@@H](O)[C@]1(C)O | > 64 µg/mL | > 64 µg/mL | 8 µg/mL (≈ 10.3 µM) | 8 µg/mL (≈ 10.3 µM) | 16 µg/mL (≈ 20.6 µM) | > 64 µg/mL | > 64 µg/mL | Non-toxic
CC[C@H]1OC(=O)[C@H](C)C2(O)O[C@@](C)(C[C@@H](C)CN(C(=O)Nc3ccc(Cl)cc3Cl)[C@H](C)[C@@H](O)[C@]1(C)O)[C@H](O[C@@H]1O[C@H](C)C[C@H](N(C)C)[C@H]1O)[C@H]2C | > 64 µg/mL | > 64 µg/mL | > 64 µg/mL | > 64 µg/mL | > 64 µg/mL | > 64 µg/mL | > 64 µg/mL | Non-toxic
CC[C@H]1OC(=O)[C@H](C)[C@@H](O)[C@H](C)[C@@H](O[C@@H]2O[C@H](C)C[C@H](N(C)C)[C@H]2O)[C@](C)(O)C[C@@H](C)CN(C(=S)NCc2ccccc2)[C@H](C)[C@@H](O)[C@]1(C)O | > 64 µg/mL | > 64 µg/mL | > 64 µg/mL | > 64 µg/mL | > 64 µg/mL | > 64 µg/mL | > 64 µg/mL | Non-toxic
CC[C@H]1OC(=O)[C@H](C)[C@@H](O)[C@H](C)[C@@H](O[C@@H]2O[C@H](C)C[C@H](N(C)C)[C@H]2O)[C@](C)(O)C[C@@H](C)CN(C(=O)Nc2cccc(C(F)(F)F)c2)[C@H](C)[C@@H](O)[C@]1(C)O | > 64 µg/mL | > 64 µg/mL | > 64 µg/mL | > 64 µg/mL | > 64 µg/mL | > 64 µg/mL | > 64 µg/mL | Non-toxic
CC[C@H]1OC(=O)[C@H](C)[C@@H](O[C@H]2C[C@@](C)(OC)[C@@H](O)[C@H](C)O2)[C@H](C)[C@@H](O[C@@H]2O[C@H](C)C[C@H](N(C)C)[C@H]2O)[C@](C)(OC)C[C@@H](C)CN[C@H](C)[C@@H](O)[C@]1(C)O | > 64 µg/mL | > 64 µg/mL | 0.5 µg/mL (≈ 0.668 µM) | 16 µg/mL (≈ 21.4 µM) | 1 µg/mL (≈ 1.34 µM) | 16 µg/mL (≈ 21.4 µM) | 8 µg/mL (≈ 10.7 µM) | Non-toxic
C=CCNC(=S)N1C[C@H](C)C[C@@](C)(O)[C@H](O[C@@H]2O[C@H](C)C[C@H](N(C)C)[C@H]2O)[C@@H](C)[C@H](O)[C@@H](C)C(=O)O[C@H](CC)[C@@](C)(O)[C@H](O)[C@H]1C | > 64 µg/mL | > 64 µg/mL | > 64 µg/mL | > 64 µg/mL | > 64 µg/mL | > 64 µg/mL | > 64 µg/mL | Non-toxic
CC[C@H]1OC(=O)[C@H](C)[C@@H](O)[C@H](C)[C@@H](O[C@@H]2O[C@H](C)C[C@H](N(C)C)[C@H]2O)[C@](C)(O)C[C@@H](C)CN(C(=O)NCc2ccccc2)[C@H](C)[C@@H](O)[C@]1(C)O | > 64 µg/mL | > 64 µg/mL | > 64 µg/mL | > 64 µg/mL | > 64 µg/mL | > 64 µg/mL | > 64 µg/mL | Non-toxic
CC[C@H]1OC(=O)[C@H](C)[C@@H](O)[C@H](C)[C@@H](O[C@@H]2O[C@H](C)C[C@H](N(C)C)[C@H]2O)[C@](C)(O)C[C@@H](C)CN(C(=S)Nc2cccc(C(F)(F)F)c2)[C@H](C)[C@@H](O)[C@]1(C)O | > 64 µg/mL | > 64 µg/mL | > 64 µg/mL | > 64 µg/mL | > 64 µg/mL | > 64 µg/mL | > 64 µg/mL | Non-toxic
CC[C@H]1OC(=O)[C@H](C)[C@@H](O)[C@H](C)[C@@H](O[C@@H]2O[C@H](C)C[C@H](N(C)C)[C@H]2O)[C@](C)(O)C[C@@H](C)CN(C(=O)NC(C)(C)C)[C@H](C)[C@@H](O)[C@]1(C)O | > 64 µg/mL | > 64 µg/mL | > 64 µg/mL | > 64 µg/mL | > 64 µg/mL | > 64 µg/mL | > 64 µg/mL | Non-toxic
CCNC(=O)N1C[C@H](C)C[C@@](C)(O)[C@H](O[C@@H]2O[C@H](C)C[C@H](N(C)C)[C@H]2O)[C@@H](C)[C@H](O)[C@@H](C)C(=O)O[C@H](CC)[C@@](C)(O)[C@H](O)[C@H]1C | > 64 µg/mL | > 64 µg/mL | > 64 µg/mL | > 64 µg/mL | > 64 µg/mL | > 64 µg/mL | > 64 µg/mL | Non-toxic
CC[C@H]1OC(=O)[C@H](C)[C@@H](O)[C@H](C)[C@@H](O[C@@H]2O[C@H](C)C[C@H](N(C)C)[C@H]2O)[C@](C)(OC)C[C@@H](C)CN(C(=O)NC(C)C)[C@H](C)[C@@H](O)[C@]1(C)O | > 64 µg/mL | > 64 µg/mL | 32 µg/mL (≈ 47.3 µM) | > 64 µg/mL | > 64 µg/mL | > 64 µg/mL | > 64 µg/mL | Non-toxic
CC[C@H]1OC(=O)[C@H](C)C2O[C@@](C)(C[C@@H](C)CN(C(=O)NC(C)C)[C@H](C)[C@@H](O)[C@]1(C)O)[C@H](O[C@@H]1O[C@H](C)C[C@H](N(C)C)[C@H]1O)[C@H]2C | > 64 µg/mL | > 64 µg/mL | > 64 µg/mL | > 64 µg/mL | > 64 µg/mL | > 64 µg/mL | > 64 µg/mL | Non-toxic
CC[C@H]1OC(=O)[C@H](C)[C@@H](O)[C@H](C)[C@@H](O[C@@H]2O[C@H](C)C[C@H](N(C)C)[C@H]2O)[C@](C)(O)C[C@@H](C)CN(C(=O)Nc2ccc(Cl)cc2Cl)[C@H](C)[C@@H](O)[C@]1(C)O | > 64 µg/mL | > 64 µg/mL | > 64 µg/mL | > 64 µg/mL | > 64 µg/mL | > 64 µg/mL | > 64 µg/mL | Non-toxic
CC[C@H]1OC(=O)[C@H](C)[C@@H](O[C@H]2C[C@@](C)(OC)[C@@H](O)[C@H](C)O2)[C@H](C)[C@@H](O[C@@H]2O[C@H](C)C[C@H](N(C)C)[C@H]2O)[C@](C)(O)C[C@@H](C)C(=O)[C@H](C)[C@@H](O)[C@]1(C)O [ERYTHROMYCIN] | > 64 µg/mL | > 64 µg/mL | 0.125 µg/mL (≈ 0.17 µM) | 8 µg/mL (≈ 10.9 µM) | 0.125 µg/mL (≈ 0.17 µM) | 8 µg/mL (≈ 10.9 µM) | 4 µg/mL (≈ 5.45 µM) | 
